# Results from ChEMBL document CHEMBL2384907, “Identification of substituted pyrimido[5,4-b]indoles as selective Toll-like receptor 4 ligands” (J Med Chem, 2013).
# Active and inactive are the calls of the source. The calls are words filed in the database; no cut-off is given here.
# Key:
# [1] = biological target: T1, Toll-like receptor 4 (Mus musculus) (UniProt Q9QUK6); experiment: Activation of TLR4 in C57BL/6 mouse BMDC cells assessed as AUC of IL6 release after 18 hrs by ELISA relative to N-cyclohexyl-2-(4-oxo-3-phenyl-4,5-dihydro-3H-pyrimido[5,4-b]indol-2-ylthio)acetamide; assay type: cell-based
# T1 sequence (whole entry): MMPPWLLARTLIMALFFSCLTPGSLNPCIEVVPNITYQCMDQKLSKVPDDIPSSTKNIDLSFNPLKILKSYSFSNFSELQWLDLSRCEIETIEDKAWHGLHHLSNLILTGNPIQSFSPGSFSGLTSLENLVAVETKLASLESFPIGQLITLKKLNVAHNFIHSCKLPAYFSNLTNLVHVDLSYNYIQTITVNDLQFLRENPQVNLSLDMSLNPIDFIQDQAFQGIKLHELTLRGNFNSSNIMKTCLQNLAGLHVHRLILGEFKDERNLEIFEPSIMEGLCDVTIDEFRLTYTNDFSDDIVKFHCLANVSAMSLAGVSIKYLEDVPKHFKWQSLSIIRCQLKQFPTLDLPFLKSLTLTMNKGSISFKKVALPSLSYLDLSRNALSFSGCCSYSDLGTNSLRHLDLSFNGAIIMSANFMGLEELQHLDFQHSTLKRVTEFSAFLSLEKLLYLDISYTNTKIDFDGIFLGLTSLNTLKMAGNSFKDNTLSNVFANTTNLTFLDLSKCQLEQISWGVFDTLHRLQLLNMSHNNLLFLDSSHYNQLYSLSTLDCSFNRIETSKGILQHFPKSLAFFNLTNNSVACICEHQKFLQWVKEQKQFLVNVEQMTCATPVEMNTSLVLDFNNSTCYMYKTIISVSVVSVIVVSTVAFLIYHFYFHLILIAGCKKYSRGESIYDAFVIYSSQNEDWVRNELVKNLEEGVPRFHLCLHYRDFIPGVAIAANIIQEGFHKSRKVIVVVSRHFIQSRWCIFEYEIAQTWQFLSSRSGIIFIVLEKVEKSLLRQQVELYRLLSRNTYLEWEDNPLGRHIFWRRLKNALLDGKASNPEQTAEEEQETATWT
# Procedure, shortened: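 C57BL/6 bone marrow DC, 10^5 cells/well in RPMI-10% FCS, 18 h at 37 °C with titrated doses 312 nM–10 μM; supernatant IL-6 by ELISA. Each curve converted to percent activity (background subtracted, plate-adjusted), AUC by trapezoid method, normalized to reference hit set at 100 per experiment. LPS 10 ng/mL positive control; 0.5% DMSO vehicle.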
# [2] = biological target: Toll-like receptor 4 (Homo sapiens) (UniProt O00206); experiment: Activation of human TLR4 transfected in HEK293 cells assessed as NFkappaB activation after 20 to 24 hrs by SEAP assay; assay type: cell-based
# Procedure, shortened: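 Human or mouse TLR4 HEK-Blue cells (2.5 × 10^4/well) incubated with graded concentrations for 20–24 h; NFκB-driven SEAP in culture supernatant measured colorimetrically.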
# [3] = biological target: Toll-like receptor 4/MD-2/CD14 (Homo sapiens) (UniProt O00206+Q9Y6Y9+P08571); experiment: Activation of human TLR4/MD-2/CD14 transfected in HEK293 cells at 10 uM after 20 to 24 hrs by SEAP assay; assay type: cell-based
# BMDC = experiment: Induction of IL6 secretion in C57BL/6 mouse TLR4 deficient BMDC cells at 10 uM after 18 hrs by ELISA; assay type: functional, cell-based
# Procedure, shortened: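 BMDC from Tlr4–/– mice (backcrossed 10 generations onto C57BL/6) and wild-type mice incubated with 10 μM compound for 18 h; IL-6 in culture supernatants by ELISA.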
# [4] = biological target: Toll-like receptor 4 (Homo sapiens) (UniProt O00206); experiment: Activation of human TLR4 transfected in HEK293 cells after 18 hrs by SEAP assay relative to N-cyclohexyl-2-(4-oxo-3-phenyl-4,5-dihydro-3H-pyrimido[5,4-b]indol-2-ylthio)acetamide; assay type: cell-based; set-up: concentration or dose not given beside the values
# Procedure, shortened: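 Human TLR4 HEK-Blue cells (2.5 × 10^4/well) given compound at 10 μM for 18 h, 0.5% DMSO vehicle; SEAP in supernatant read at 630 nm, normalized to reference hit set at 100. LPS 10 ng/mL positive control.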
# [5] = biological target: T1, Toll-like receptor 4 (Mus musculus); experiment: Activation of TLR4 in C57BL/6 mouse BMDC cells assessed as AUC of IP10 release at 5 uM after 18 hrs by ELISA relative to N-cyclohexyl-2-(4-oxo-3-phenyl-4,5-dihydro-3H-pyrimido[5,4-b]indol-2-ylthio)acetamide; assay type: cell-based
# [6] = biological target: Toll-like receptor 3 (Homo sapiens) (UniProt O15455); experiment: Activation of human TLR3 transfected in HEK293 cells at 10 uM after 20 to 24 hrs by SEAP assay; assay type: cell-based
# [7] = biological target: T2, Toll-like receptor 9 (Homo sapiens) (UniProt Q9NR96); experiment: Activation of human TLR9 transfected in HEK293 cells at 10 uM after 20 to 24 hrs by SEAP assay; assay type: cell-based
# T2 sequence (whole entry): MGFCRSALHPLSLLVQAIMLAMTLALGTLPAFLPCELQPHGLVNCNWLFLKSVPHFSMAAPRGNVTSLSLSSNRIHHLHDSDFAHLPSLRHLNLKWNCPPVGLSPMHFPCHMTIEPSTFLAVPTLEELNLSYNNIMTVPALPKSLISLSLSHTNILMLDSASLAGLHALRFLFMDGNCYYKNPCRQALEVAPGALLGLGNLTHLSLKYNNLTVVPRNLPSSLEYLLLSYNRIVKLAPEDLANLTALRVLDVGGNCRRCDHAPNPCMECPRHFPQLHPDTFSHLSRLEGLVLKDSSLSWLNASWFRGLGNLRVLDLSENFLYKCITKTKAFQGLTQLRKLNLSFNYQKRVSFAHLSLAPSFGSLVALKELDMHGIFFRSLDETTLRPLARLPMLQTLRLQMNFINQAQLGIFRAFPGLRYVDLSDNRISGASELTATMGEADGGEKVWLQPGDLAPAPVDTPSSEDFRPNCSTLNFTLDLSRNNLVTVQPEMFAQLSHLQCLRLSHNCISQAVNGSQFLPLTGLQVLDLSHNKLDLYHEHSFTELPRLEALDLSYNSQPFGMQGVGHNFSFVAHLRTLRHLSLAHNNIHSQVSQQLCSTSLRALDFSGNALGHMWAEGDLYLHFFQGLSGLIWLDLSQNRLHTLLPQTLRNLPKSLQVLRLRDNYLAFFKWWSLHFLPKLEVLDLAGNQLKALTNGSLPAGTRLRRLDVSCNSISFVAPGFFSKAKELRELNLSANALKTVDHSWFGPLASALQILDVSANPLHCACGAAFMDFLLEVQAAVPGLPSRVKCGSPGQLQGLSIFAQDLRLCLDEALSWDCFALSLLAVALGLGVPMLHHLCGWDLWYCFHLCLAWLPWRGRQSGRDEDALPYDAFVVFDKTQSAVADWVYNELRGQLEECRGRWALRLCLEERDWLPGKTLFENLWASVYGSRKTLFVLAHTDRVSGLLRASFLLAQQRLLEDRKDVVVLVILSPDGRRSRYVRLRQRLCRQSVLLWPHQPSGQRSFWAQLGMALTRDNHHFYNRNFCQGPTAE
# [8] = biological target: Toll-like receptor 2 (Homo sapiens) (UniProt O60603); experiment: Activation of human TLR2 transfected in HEK293 cells at 10 uM after 20 to 24 hrs by SEAP assay; assay type: cell-based
# Toll-like receptor 2 (Homo sapiens), sequence (O60603 whole entry): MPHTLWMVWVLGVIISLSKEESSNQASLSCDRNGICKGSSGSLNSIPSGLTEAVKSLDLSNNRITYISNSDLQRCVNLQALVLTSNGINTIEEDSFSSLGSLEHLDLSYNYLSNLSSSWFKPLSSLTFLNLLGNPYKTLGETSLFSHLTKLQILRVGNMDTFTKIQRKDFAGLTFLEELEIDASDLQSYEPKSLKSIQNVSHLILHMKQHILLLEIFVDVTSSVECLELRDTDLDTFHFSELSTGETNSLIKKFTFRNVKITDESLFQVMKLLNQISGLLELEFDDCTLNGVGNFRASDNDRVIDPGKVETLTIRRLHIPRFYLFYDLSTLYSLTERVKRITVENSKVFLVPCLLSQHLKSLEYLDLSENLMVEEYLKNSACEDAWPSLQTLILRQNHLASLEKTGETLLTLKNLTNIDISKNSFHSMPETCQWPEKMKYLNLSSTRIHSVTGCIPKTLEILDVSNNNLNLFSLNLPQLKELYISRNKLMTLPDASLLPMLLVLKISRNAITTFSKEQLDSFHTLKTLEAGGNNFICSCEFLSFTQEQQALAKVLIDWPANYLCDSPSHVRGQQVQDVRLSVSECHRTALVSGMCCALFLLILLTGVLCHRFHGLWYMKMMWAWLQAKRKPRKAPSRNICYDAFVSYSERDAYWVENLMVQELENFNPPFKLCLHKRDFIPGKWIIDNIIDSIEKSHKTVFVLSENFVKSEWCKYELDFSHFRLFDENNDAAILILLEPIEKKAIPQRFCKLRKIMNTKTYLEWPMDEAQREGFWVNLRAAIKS
# Toll-like receptor 4 (Homo sapiens), sequence (O00206 whole entry): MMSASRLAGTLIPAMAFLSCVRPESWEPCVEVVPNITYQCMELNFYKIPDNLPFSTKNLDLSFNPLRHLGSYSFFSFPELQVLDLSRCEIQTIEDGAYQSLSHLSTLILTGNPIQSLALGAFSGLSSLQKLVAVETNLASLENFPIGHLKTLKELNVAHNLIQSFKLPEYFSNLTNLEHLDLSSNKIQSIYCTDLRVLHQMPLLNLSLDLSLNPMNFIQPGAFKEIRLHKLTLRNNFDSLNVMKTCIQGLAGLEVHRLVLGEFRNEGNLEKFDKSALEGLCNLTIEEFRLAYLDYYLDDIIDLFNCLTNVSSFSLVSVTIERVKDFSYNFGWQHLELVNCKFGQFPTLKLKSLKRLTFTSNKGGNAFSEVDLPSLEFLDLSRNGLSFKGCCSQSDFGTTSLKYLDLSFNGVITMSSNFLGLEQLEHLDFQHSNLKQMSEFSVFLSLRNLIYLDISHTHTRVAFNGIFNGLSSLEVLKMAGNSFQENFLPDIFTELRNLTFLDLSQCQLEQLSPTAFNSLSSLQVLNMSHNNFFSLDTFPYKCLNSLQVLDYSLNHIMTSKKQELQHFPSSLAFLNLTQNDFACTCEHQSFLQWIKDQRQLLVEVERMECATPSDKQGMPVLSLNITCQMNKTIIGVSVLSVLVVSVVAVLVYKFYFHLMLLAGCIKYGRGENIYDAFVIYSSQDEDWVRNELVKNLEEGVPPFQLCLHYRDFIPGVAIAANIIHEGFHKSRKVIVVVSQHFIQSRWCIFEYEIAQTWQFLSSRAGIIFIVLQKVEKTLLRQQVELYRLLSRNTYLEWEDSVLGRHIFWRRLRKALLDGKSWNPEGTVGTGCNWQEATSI
# Toll-like receptor 3 (Homo sapiens), sequence (O15455 whole entry): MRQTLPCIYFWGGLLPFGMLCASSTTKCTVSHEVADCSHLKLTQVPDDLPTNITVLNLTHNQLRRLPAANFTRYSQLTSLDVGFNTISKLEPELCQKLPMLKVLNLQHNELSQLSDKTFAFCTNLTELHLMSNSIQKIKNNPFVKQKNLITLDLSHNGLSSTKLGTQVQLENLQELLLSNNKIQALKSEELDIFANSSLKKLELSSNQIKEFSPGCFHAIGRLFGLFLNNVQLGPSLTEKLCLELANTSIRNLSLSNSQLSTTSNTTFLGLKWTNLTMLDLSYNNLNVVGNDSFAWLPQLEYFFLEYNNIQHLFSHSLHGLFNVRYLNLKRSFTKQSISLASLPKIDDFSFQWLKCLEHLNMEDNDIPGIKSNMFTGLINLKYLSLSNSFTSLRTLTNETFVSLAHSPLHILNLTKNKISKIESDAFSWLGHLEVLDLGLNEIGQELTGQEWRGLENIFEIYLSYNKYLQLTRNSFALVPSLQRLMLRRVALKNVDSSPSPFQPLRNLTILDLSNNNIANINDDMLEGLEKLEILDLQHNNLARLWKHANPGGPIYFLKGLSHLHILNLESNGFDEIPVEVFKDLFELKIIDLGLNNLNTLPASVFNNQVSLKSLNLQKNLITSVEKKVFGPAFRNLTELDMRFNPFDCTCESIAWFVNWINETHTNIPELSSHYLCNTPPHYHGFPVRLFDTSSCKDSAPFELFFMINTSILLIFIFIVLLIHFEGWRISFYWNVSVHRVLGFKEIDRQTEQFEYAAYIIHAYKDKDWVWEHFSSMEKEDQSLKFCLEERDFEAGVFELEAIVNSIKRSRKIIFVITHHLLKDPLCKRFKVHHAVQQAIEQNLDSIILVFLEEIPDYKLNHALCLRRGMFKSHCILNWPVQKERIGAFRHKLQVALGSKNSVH
smiles,measurement,setting,value
O=C(CSc1nc2c([nH]c3ccccc32)c(=O)n1-c1ccccc1)NC1CCCCC1,Activity,[1],100%
same,Activity,[2],Dose-dependent effect
same,Activity,[3],Active
same,Activity,BMDC,inactive
same,Activity,[4],100%
same,Activity,[5],100%
same,Activity,[6],inactive
same,Activity,[7],inactive
same,Activity,[8],inactive
